Blank lines part the entries; values can stand above or below the compound they belong to. Calls of active or inactive are those of the source. No cut-off for these calls is given here.
What was measured:
[1] = test system: Jurkat; experiment: Immunosuppressive activity in human Jurkat T cells assessed as inhibition of PMA-induced IL-2 production at 1 uM after 13 hrs by ELISA relative to control; assay type: functional
Procedure, shortened: (§1)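 Jurkat T lymphocytes at 1 × 10^6 cells/mL were given compound at 1 μM or 10 μM final, then stimulated with 5 nM ionomycin plus 500 nM PMA for 13 h at 37 °C. Cells were spun down and supernatant IL-2 was measured by sandwich ELISA (anti-human IL-2 capture, biotinylated anti-human IL-2 detection). Values are % inhibition versus DMSO negative control, from at least three experiments.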

[2] = test system: Jurkat; experiment: Immunosuppressive activity in human Jurkat T cells assessed as inhibition of PMA-induced IL-2 production at 10 uM after 13 hrs by ELISA relative to control; assay type: functional; procedure, shortened: as §1
[3] = test system: Jurkat; experiment: Immunosuppressive activity in human Jurkat T cells assessed as inhibition of PMA-induced IL-2 production after 13 hrs by ELISA; assay type: functional, cell-based

Structure (SMILES): O=C1C=CCC(c2ccoc2)O1 (centres undefined)
inhibition [1]: inactive
inhibition [2]: inactive

Structure (SMILES): O=C1C=CCC(/C=C/c2ccccc2)O1 (centres undefined)
inhibition at 1 µM [1]: 12.7%
inhibition at 10 µM [2]: 90.1%

Structure (SMILES): COc1ccc(C2CC=CC(=O)O2)cc1 (centres undefined)
inhibition at 1 µM [1]: 39.8%
inhibition at 10 µM [2]: 87.2%

Structure (SMILES): COc1cccc(C2CC=CC(=O)O2)c1 (centres undefined)
inhibition [1]: inactive
inhibition at 10 µM [2]: 90.4%

Structure (SMILES): Cc1ccc2ccccc2c1C1CC=CC(=O)O1 (centres undefined)
inhibition at 1 µM [1]: 6.4%
inhibition at 10 µM [2]: 75.5%

Structure (SMILES): O=C1C=CCC(c2cnc3ccccc3c2)O1 (centres undefined)
inhibition at 1 µM [1]: 41.5%
inhibition at 10 µM [2]: 98.7%

IC50 [3]: 142 nM
Structure (SMILES): Cc1ccc(C2CC=CC(=O)O2)cc1 (centres undefined)
inhibition at 1 µM [1]: 89%
inhibition at 10 µM [2]: 80.6%

Structure (SMILES): Cc1ccccc1C1CC=CC(=O)O1 (centres undefined)
inhibition at 1 µM [1]: 15.2%
inhibition at 10 µM [2]: 86.1%

IC50 [3]: 1570 nM
Structure (SMILES): O=C1C=CCC(CC23CC4CC(CC(C4)C2)C3)O1 (centres undefined)
inhibition at 1 µM [1]: 57.4%
inhibition at 10 µM [2]: 100%

Structure (SMILES): Cc1cccc(C2CC=CC(=O)O2)c1 (centres undefined)
inhibition at 1 µM [1]: 47.9%
inhibition at 10 µM [2]: 64.5%

IC50 [3]: 908 nM
Structure (SMILES): O=C1C=CCC(c2csc3ccccc23)O1 (centres undefined)
inhibition at 1 µM [1]: 77.1%
inhibition at 10 µM [2]: 100%

Structure (SMILES): O=C1C=CCC(c2ccc(OCc3ccccc3)cc2)O1 (centres undefined)
inhibition at 1 µM [1]: 28%
inhibition at 10 µM [2]: 98.9%

Structure (SMILES): O=C1C=CCC(c2cccs2)O1 (centres undefined)
inhibition [1]: inactive
inhibition at 10 µM [2]: 59.6%

Structure (SMILES): COc1ccccc1C1CC=CC(=O)O1 (centres undefined)
inhibition at 1 µM [1]: 11%
inhibition at 10 µM [2]: 89.2%

Structure (SMILES): O=C1C=CCC(C(c2ccccc2)c2ccccc2)O1 (centres undefined)
inhibition at 1 µM [1]: 18.7%
inhibition at 10 µM [2]: 89.2%

IC50 [3]: 66.9 nM
Structure (SMILES): O=C1C=CCC(c2cc3ccccc3o2)O1 (centres undefined)
inhibition at 1 µM [1]: 100%
inhibition at 10 µM [2]: 100%

Structure (SMILES): O=C1C=CCC(c2ccc3ccccc3c2)O1 (centres undefined)
inhibition at 1 µM [1]: 37.5%
inhibition at 10 µM [2]: 97.2%

Structure (SMILES): O=C1C=CCC(c2cccc3ccccc23)O1 (centres undefined)
inhibition at 1 µM [1]: 72.5%
inhibition at 10 µM [2]: 100%

Structure (SMILES): O=C1C=CCC(c2ccsc2)O1 (centres undefined)
inhibition [1]: inactive
inhibition at 10 µM [2]: 46.2%

Structure (SMILES): O=C1C=CCC(c2ccco2)O1 (centres undefined)
inhibition [1]: inactive
inhibition at 10 µM [2]: 21.7%

IC50 [3]: 396 nM
Structure (SMILES): O=C1C=CCC(Cc2ccc3ccccc3c2)O1 (centres undefined)
inhibition at 1 µM [1]: 67.7%
inhibition at 10 µM [2]: 100%

IC50 [3]: 166 nM
Structure (SMILES): O=C1C=CCC(c2ccccc2)O1 (centres undefined)
inhibition at 1 µM [1]: 89.7%
inhibition at 10 µM [2]: 82.6%

Structure (SMILES): Cc1ccc(C2CC=CC(=O)O2)c2ccccc12 (centres undefined)
inhibition at 1 µM [1]: 57.4%
inhibition at 10 µM [2]: 100%

Structure (SMILES): O=C1C=CCC(c2ccnc3ccccc23)O1 (centres undefined)
inhibition at 1 µM [1]: 27.8%
inhibition at 10 µM [2]: 100%
